Test results reported in ChEMBL document CHEMBL3600361, “Hydnocarpin-Type Flavonolignans: Semisynthesis and Inhibitory Effects on Staphylococcus aureus Biofilm Formation” (J Nat Prod, 2015).
In brackets after ≈: the same amount, converted by molar mass. Activity calls are given as the source filed them. No cut-off for these calls is given here.

How the values were obtained:
Staphylococcus aureus [1] = assay: Toxicity in Staphylococcus aureus 8325-4 assessed as inhibition of bacterial growth; type: organism-based
Staphylococcus aureus [2] = assay: Inhibition of biofilm formation in Staphylococcus aureus 8325-4 after 24 hrs by microtiter plate assay; type: functional, organism-based; conditions: for EC50: Staphylococcus aureus, 8325-4, 24 h
How it was run: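 Static 96-well crystal-violet assay with S. aureus 8325-4. Inoculum came from an overnight BHI agar culture, suspended in 0.9% NaCl to McF 0.5, 5 μL per well into TS medium containing compounds as monosodium salts at […]. Plates ran 24 h at 37 °C. Wells were rinsed three times, stained with 1% crystal violet for 15 min and eluted with 96% ethanol. Read at A630, at least triplicate.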

Staphylococcus aureus [3] = assay: Disruption of biofilm formation in Staphylococcus aureus 8325-4 after 24 hrs by microtiter plate assay; type: functional, organism-based
Staphylococcus aureus [4] = assay: Antibacterial activity against methicillin-resistant Staphylococcus aureus N315 by microbroth dilution method; type: functional
How it was run: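 MIC against methicillin-resistant S. aureus N315, determined by standard microbroth dilution in Mueller-Hinton broth.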

Staphylococcus aureus [5] = assay: Antibacterial activity against Staphylococcus aureus ATCC 29213 by microbroth dilution method; type: functional
How it was run: (§1)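 Standard broth microdilution in Mueller-Hinton broth gave MICs. For the combination lines, enrofloxacin MIC was measured with the tested compound present at the stated concentration.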

Staphylococcus aureus [6] = assay: Antibacterial activity against Staphylococcus aureus 8325-4 by microbroth dilution method; type: functional; how it was run: as §1
Staphylococcus aureus [7] = assay: Antibacterial activity against Staphylococcus aureus 8325-4 assessed as reduction of enrofloxacin MIC at 1 ug/ml by microbroth dilution method; type: functional; how it was run: as §1
Staphylococcus aureus [8] = assay: Antibacterial activity against Staphylococcus aureus ATCC 29213 assessed as reduction of enrofloxacin MIC at 1 ug/ml by microbroth dilution method; type: functional; how it was run: as §1
Staphylococcus aureus [9] = assay: Antibacterial activity against Staphylococcus aureus ATCC 29213 assessed as reduction of enrofloxacin MIC at 8 ug/ml by microbroth dilution method; type: functional; how it was run: as §1
Staphylococcus aureus [10] = assay: Antibacterial activity against methicillin-resistant Staphylococcus aureus N315 assessed as reduction of enrofloxacin MIC at 1 ug/ml by microbroth dilution method; type: functional
How it was run: (§2)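 Standard microbroth dilution in Mueller-Hinton broth against methicillin-resistant S. aureus N315. The enrofloxacin MIC was determined with the test compound added to the broth.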

Staphylococcus aureus [11] = assay: Antibacterial activity against methicillin-resistant Staphylococcus aureus N315 assessed as reduction of enrofloxacin MIC at 8 ug/ml by microbroth dilution method; type: functional; how it was run: as §2
Staphylococcus aureus [12] = assay: Antibacterial activity against Staphylococcus aureus ATCC 29213 assessed as reduction of enrofloxacin MIC at 32 ug/ml by microbroth dilution method; type: functional; how it was run: as §1
Staphylococcus aureus [13] = assay: Inhibition of biofilm formation in Staphylococcus aureus 8325-4 at 8 mM after 24 hrs by microtiter plate assay in presence of glucose; type: functional; conditions: 8325-4, 24 h
How it was run: (§3)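 Same static crystal-violet biofilm protocol as above, with 1% glucose added to the TS medium. S. aureus 8325-4 grew 24 h at 37 °C with the compound. Adherent cells were stained with crystal violet, eluted in ethanol and read at A630. Means come from three independent experiments.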

Staphylococcus aureus [14] = assay: Antibacterial activity against methicillin-resistant Staphylococcus aureus N315 assessed as reduction of enrofloxacin MIC at 32 ug/ml by microbroth dilution method; type: functional; how it was run: as §2
Staphylococcus aureus [15] = assay: Antibacterial activity against Staphylococcus aureus 8325-4 assessed as reduction of enrofloxacin MIC at 8 ug/ml by microbroth dilution method; type: functional; how it was run: as §1
Staphylococcus aureus [16] = assay: Inhibition of biofilm formation in Staphylococcus aureus 8325-4 at […] after 24 hrs by microtiter plate assay in presence of glucose; type: functional, organism-based; how it was run: as §3
Staphylococcus aureus [17] = assay: Antibacterial activity against Staphylococcus aureus 8325-4 assessed as reduction of enrofloxacin MIC at 32 ug/ml by microbroth dilution method; type: functional; how it was run: as §1

Structure (SMILES)	Activity (Staphylococcus aureus [1])	MBIC (Staphylococcus aureus [2]) [µM]	EC50 (Staphylococcus aureus [2]) [µg/mL]	Activity (Staphylococcus aureus [3])	further results
COc1cc(C2Oc3cc([C@H]4Oc5cc(O)cc(O)c5C(=O)[C@@H]4O)ccc3OC2CO)ccc1O (stereo partly specified) [SILIBININ]	Non-toxic	> 124	64 (≈ 133 µM)	inactive	–
COc1cc([C@H]2Oc3ccc([C@H]4Oc5cc(O)cc(O)c5C(=O)[C@@H]4O)cc3O[C@@H]2CO)ccc1O [ISOSILYBIN A]	Non-toxic	124	32 (≈ 66.3 µM)	inactive	–
CCN1CCN(c2cc3c(cc2F)c(=O)c(C(=O)O)cn3C2CC2)CC1 [ENROFLOXACIN]	–	–	–	–	MIC (Staphylococcus aureus [4]): 2 µg/mL (≈ 5.56 µM); MIC (Staphylococcus aureus [5]): 1 µg/mL (≈ 2.78 µM); MIC (Staphylococcus aureus [6]): 0.5 µg/mL (≈ 1.39 µM)
COc1cc([C@H]2Oc3cc(-c4cc(=O)c5c(O)cc(O)cc5o4)ccc3O[C@@H]2CO)ccc1O [HYDNOCARPIN]	Non-toxic	64	16 (≈ 34.5 µM)	inactive	–
COc1cc(C2Oc3c(O)cc(-c4cc(=O)c5c(O)cc(O)cc5o4)cc3C2CO)ccc1O (stereo unspecified)	Non-toxic	> 124	64 (≈ 138 µM)	inactive	–
COc1cc(C2Oc3cc(-c4cc(=O)c5c(O)cc(O)cc5o4)ccc3OC2CO)ccc1O (racemic)	Non-toxic	32	4 (≈ 8.61 µM)	inactive	–
COc1cc([C@H]2Oc3cc(-c4oc5cc(O)cc(O)c5c(=O)c4O)ccc3O[C@@H]2CO)ccc1O	Non-toxic	64	16 (≈ 33.3 µM)	inactive	–
COc1cc([C@@H]2Oc3cc(-c4cc(=O)c5c(O)cc(O)cc5o4)ccc3O[C@H]2CO)ccc1O	Non-toxic	8	2 (≈ 4.31 µM)	inactive	MIC (Staphylococcus aureus [7]): 0.125 µg/mL; MIC (Staphylococcus aureus [8]): 0.25 µg/mL; MIC (Staphylococcus aureus [9]): 0.0625 µg/mL; MIC (Staphylococcus aureus [10]): 1 µg/mL; MIC (Staphylococcus aureus [11]): 0.5 µg/mL; MIC (Staphylococcus aureus [12]): 0.0625 µg/mL; inhibition at 8000 µM (Staphylococcus aureus [13]): 80%; MIC (Staphylococcus aureus [14]): 0.5 µg/mL; MIC (Staphylococcus aureus [15]): 0.0625 µg/mL; inhibition (Staphylococcus aureus [16]): Active; MIC (Staphylococcus aureus [17]): 0.0625 µg/mL
COc1cc([C@H]2Oc3ccc(-c4cc(=O)c5c(O)cc(O)cc5o4)cc3O[C@@H]2CO)ccc1O	Non-toxic	64	16 (≈ 34.5 µM)	inactive	–
